Test results from ChEMBL document CHEMBL3856288, “Amidate Prodrugs of Deoxythreosyl Nucleoside Phosphonates as Dual Inhibitors of HIV and HBV Replication” (J Med Chem, 2016).

What was measured:
[1] = Drug level in pH 8 phosphate buffer treated with 1'alpha-(Adenin-9-yl)-2'-deoxy-3'-O-{[N-(diisoamyl-L-aspartate)](phenoxy)methylphosphonoamidate}-L-threose at 2 mg measured every 30 mins for 14 hrs by RP-HPLC/mass spectra analysis
Hepatitis B virus [2] = assay: Antiviral activity against HBV ayw1 infected in human HepG2(2.2.15) cells assessed as reduction in viral replication by measuring extracellular viral DNA copy number after 6 days by real-time qPCR method; type: functional, cell-based; details: ayw1, HepG2 2.2.15, 144 h
Method in brief: (§1)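 HepG2 2.2.15 cells (stable line carrying two copies of the HBV ayw1 genome) were seeded at 1.5 × 10^4 cells/well in DMEM with 2% FBS and G418. After 16−24 h, compound was added in triplicate, and medium plus compound was renewed on day 3. On day 6, supernatant was Pronase-treated and extracellular HBV DNA was quantified by TaqMan qPCR against an HBV DNA standard curve to give EC50/EC90. Cell viability was read by MTS uptake to give CC50.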

[3] = Antiviral activity against HIV2 ROD infected in human MT4 cells assessed as protection against virus-induced cytopathic effect after 5 days by MTT assay; type: functional, cell-based, Human immunodeficiency virus type 2 (ISOLATE ROD); details: Human immunodeficiency virus 2, MT4, 120 h
[4] = Cytotoxicity against human HepG2(2.2.15) cells assessed as reduction in cell viability by MTS assay; type: toxicity, cell-based; method in brief: as §1
[5] = Cytotoxicity against human MT4 cells assessed as decrease in cell viability after 5 days by MTT assay; type: toxicity, cell-based
[6] = system: Human immunodeficiency virus 1; assay: Antiviral activity against HIV1 3B infected in human MT4 cells assessed as protection against virus-induced cytopathic effect after 5 days by MTT assay; type: functional, cell-based; details: Human immunodeficiency virus 1, 3B, MT4, 120 h
[7] = Half life in human liver S9 fraction at 100 uM by HPLC-UV method; type: ADME, subcellular
Method in brief: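 Incubation started by adding human liver S9 fraction (4 mg/mL) at 37 °C; aliquots at 0, 10, 20, 30, 60 min quenched in acetonitrile, centrifuged, supernatant analysed by C18 HPLC with UV at 260 nm; parent peak area versus time 0 gave percent remaining and half-life.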

[8] = Selectivity ratio of CC50 for human HepG2(2.2.15) cells to EC50 for reduction in HBV ayw1 intracellular DNA copy number; type: ADME, cell-based; details: read-out: Ratio CC50/EC50
Method in brief: (§2)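 The protocol was the same as the primary HepG2 2.2.15 assay (triplicate dosing, medium plus compound renewed on day 3, 6-day course). At the end, total intracellular DNA was isolated from the cells and HBV DNA copy number was measured by TaqMan qPCR to give EC50/EC90. CC50 came from MTS viability, and SI was taken as CC50/EC50.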

[9] = Selectivity index, ratio of CC50 for human MT4 cells to EC50 for HIV2 ROD infected in human MT4 cells; type: toxicity, cell-based; details: read-out: Ratio CC50/EC50
[10] = Selectivity index, ratio of CC50 for human MT4 cells to EC50 for HIV1 3B infected in human MT4 cells; type: toxicity, cell-based; details: read-out: Ratio CC50/EC50
[11] = Selectivity ratio of CC50 for human HepG2(2.2.15) cells to EC50 for reduction in HBV ayw1 extracellular DNA copy number; details: read-out: Ratio CC50/EC50
Method in brief: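 HepG2 2.2.15 cells (two HBV ayw1 genome copies), 1.5 × 10^4 cells/well in DMEM with 2% FBS and G418; compound dosed in triplicate and medium renewed on day 3. On day 6, Pronase-treated supernatant HBV DNA measured by TaqMan qPCR against a standard curve, giving EC50. MTS uptake gave CC50, and the ratio was calculated from these.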

Hepatitis B virus [12] = assay: Antiviral activity against HBV ayw1 infected in human HepG2(2.2.15) cells assessed as reduction in viral replication by measuring intracellular viral DNA copy number after 6 days by real-time qPCR method; type: functional, cell-based; details: ayw1, HepG2 2.2.15, 144 h; method in brief: as §2
[13] = Half life in human liver microsomes at 0.1 uM in presence of NADPH-regenerating system by HPLC MS/MS method; type: ADME
Method in brief: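 Pooled liver microsomes preincubated 10 min at 37 °C with NADPH-regenerating system (1 mM NADP, 5 mM G6P, 1 U/mL G6PDHase) in phosphate buffer pH 7.4, 3 mM MgCl2, 1 mM EDTA; compound added at 0.1 μM final; samples at 0, 15, 30, 45, 60 min quenched in acetonitrile/methanol, analysed by HPLC MS/MS.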

[14] = system: Human immunodeficiency virus 1; assay: Antiviral activity against HIV1 3B infected in human MT2 cells assessed as protection against virus-induced cytopathic effect after 5 days by XTT assay; type: functional, cell-based; details: Human immunodeficiency virus 1, 3B, MT2, 120 h
[15] = Drug level in acetone-d6/pH 7.6 Trizma buffer treated with 1'alpha-(Adenin-9-yl)-2'-deoxy-3'-O-{[N-(diisoamyl-L-aspartate)](phenoxy)methylphosphonoamidate}-L-threose assessed as baker's yeast carboxypeptidase Y-mediated compound formation at 1 mg after 3 hrs by RP-HPLC/mass spectra analysis; type: ADME; details: saccharomyces cerevisiae, in vitro, pH 7.6, 3 h

Row | Structure (SMILES) | Drug metabolism [1] | EC50 (Hepatitis B virus [2]) [µM] | EC50 [3] [µM] | CC50 [4] [µM] | CC50 at 120 h [5] [µM] | EC50 [6] [µM] | half-life at 100 µM [7] [min] | selectivity ratio [8] | EC90 (Hepatitis B virus [2]) [µM] | selectivity ratio [9] | selectivity ratio [10] | selectivity ratio [11] | EC50 (Hepatitis B virus [12]) [µM] | EC90 (Hepatitis B virus [12]) [µM] | half-life at 0.1 µM [13] [min] | EC50 [14] [µM] | Drug metabolism [15]
1 | CC(C)CCOC(=O)C[C@H](NP(=O)(O)CO[C@H]1CO[C@@H](n2cnc3c(N)ncnc32)C1)C(=O)OCCC(C)C | Metabolite detected | – | – | – | – | – | – | – | – | – | – | – | – | – | – | – | –
2 | CCCOC(=O)[C@H](Cc1ccccc1)NP(=O)(CO[C@H]1CO[C@@H](n2cnc3c(=O)[nH]c(N)nc32)C1)N[C@@H](Cc1ccccc1)C(=O)OCCC | – | > 100 | > 62 | > 100 | > 62 | > 62 | – | – | – | – | – | – | – | – | – | – | –
3 | CCCOC(=O)[C@H](Cc1ccccc1)NP(=O)(CO[C@H]1CO[C@@H](n2cnc3c(N)ncnc32)C1)N[C@@H](Cc1ccccc1)C(=O)OCCC | – | 0.01 | 0.002 | > 10 | 1.12 | 0.0033 | < 10 | > 3330 | 4.2 | 570 | 347 | > 1000 | 0.03 | 6.37 | 7 | – | –
4 | C[C@H](Cn1cnc2c(N)ncnc21)OCP(=O)(O)O [TENOFOVIR ANHYDROUS] | – | – | – | – | – | – | – | – | – | – | – | – | – | – | – | 5 | –
5 | CC(C)OC(=O)[C@H](C)NP(=O)(CO[C@H]1CO[C@@H](n2ccc(N)nc2=O)C1)Oc1ccccc1 (stereo partly drawn) | – | 47.9 | > 160 | > 100 | > 160 | > 160 | – | – | – | – | – | > 2 | – | – | – | – | –
6 | Nc1ccn([C@@H]2CS[C@H](CO)O2)c(=O)n1 [LAMIVUDINE] | – | 0.01 | – | > 2 | > 87.2 | – | – | > 254 | > 2 | > 10 | > 39 | > 200 | < 0.01 | > 2 | – | – | –
7 | Nc1ccn([C@H]2C[C@@H](OCP(=O)(O)O)CO2)c(=O)n1 | – | > 100 | > 343 | > 100 | > 343 | > 343 | – | – | > 100 | – | – | – | – | – | – | – | –
8 | CCCOC(=O)[C@H](Cc1ccccc1)NP(=O)(CO[C@H]1CO[C@@H](n2cc(C)c(=O)[nH]c2=O)C1)N[C@@H](Cc1ccccc1)C(=O)OCCC | – | 0.28 | 0.0204 | > 10 | 56.6 | 0.0292 | – | – | > 10 | 2780 | 1970 | > 36 | – | – | – | – | –
9 | CC(C)CCOC(=O)C[C@H](NP(=O)(O)CO[C@H]1CO[C@@H](n2cnc3c(N)ncnc32)C1)C(=O)O | – | – | – | – | – | – | – | – | – | – | – | – | – | – | – | – | Metabolite_Detected
10 | CC(C)OC(=O)[C@H](C)NP(=O)(CO[C@H]1CO[C@@H](n2cnc3c(=O)[nH]c(N)nc32)C1)Oc1ccccc1 (stereo partly drawn) | – | > 100 | > 112 | > 100 | ≥ 112 | > 112 | – | – | > 100 | – | – | – | – | – | – | – | –
11 | Nc1ncnc2c1ncn2[C@@H]1OC[C@H](OCP(=O)(O)O)[C@H]1F | – | 79.6 | ≥ 214 | > 100 | 262 | ≥ 222 | – | – | > 100 | – | – | – | – | – | – | – | –
12 | CC(C)OC(=O)[C@H](C)NP(=O)(CO[C@H]1CO[C@@H](n2cnc3c(N)ncnc32)C1)Oc1ccccc1 (stereo partly drawn) | – | 0.03 | 0.0535 | > 10 | 61.8 | 0.103 | > 60 | – | > 10 | 1150 | 597 | > 333 | – | – | > 60 | – | –
13 | CC(C)OC(=O)[C@H](C)NP(=O)(CO[C@H]1CO[C@@H](n2ccc(N)nc2=O)C1)N[C@@H](C)C(=O)OC(C)C | – | > 100 | > 193 | > 100 | ≥ 193 | > 193 | – | – | > 100 | – | – | – | – | – | – | – | –
14 | CC(C)OC(=O)[C@H](C)NP(=O)(CO[C@H]1CO[C@@H](n2cnc3c(=O)[nH]c(N)nc32)C1)N[C@@H](C)C(=O)OC(C)C | – | > 100 | > 97.6 | > 100 | ≥ 97.6 | > 97.6 | – | – | > 100 | – | – | – | – | – | – | – | –
15 | Nc1ncnc2c1ncn2[C@H]1C[C@@H](OCP(=O)(O)O)CO1 | – | 0.5 | 5.23 | > 100 | ≥ 315 | 4.69 | – | – | – | ≥ 60 | ≥ 67 | > 200 | – | – | – | – | –
16 | Nc1nc2c(ncn2[C@H]2C[C@@H](OCP(=O)(O)O)CO2)c(=O)[nH]1 | – | > 100 | > 302 | > 100 | > 302 | > 302 | – | – | > 100 | – | – | – | – | – | – | – | –
17 | Cc1cn([C@H]2C[C@@H](OCP(=O)(N[C@@H](CC(=O)OCCC(C)C)C(=O)OCCC(C)C)Oc3ccccc3)CO2)c(=O)[nH]c1=O (stereo partly drawn) | – | 0.25 | 0.011 | 34 | 42.2 | 0.0173 | – | – | > 100 | 3860 | 2350 | 136 | – | – | – | – | –
18 | Cc1cn([C@H]2C[C@@H](OCP(=O)(N[C@@H](C)C(=O)OC(C)C)Oc3ccccc3)CO2)c(=O)[nH]c1=O (stereo partly drawn) | – | 0.26 | 0.424 | > 100 | 127 | 0.565 | – | – | > 10 | 295 | 223 | > 38 | – | – | – | – | –
19 | Cc1cn([C@H]2C[C@@H](OCP(=O)(O)O)CO2)c(=O)[nH]c1=O | – | 40.2 | 23.6 | > 100 | 297 | 27.1 | – | – | – | 13 | 11 | > 2.49 | – | – | – | – | –
